Source: PubChem BioAssay (Johns Hopkins Ion Channel Center)
Rows were chosen to be rich in hits. Some 3.7% of all compounds tested hit in one or more screens of this group.
KCNK3 block – human KCNK3 channel inhibition, primary screen; O14649; CHO-KCNK3 thallium flux, FluxOR fluorescence; active compounds read low; B-score at 10 µM; 340,000 compounds, 0.84% hits; AID 602410;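 active = B-score under library mean minus 4 SD, starting fluorescence ratio at most library mean plus 5 SD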;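 also: more negative B-score means stronger inhibition of thallium flux through KCNK3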
KCNQ1 act – potentiators or activators of human KCNQ1 potassium channel; CHO-K1 KCNQ1, thallium flux FluxOR fluorescence; active compounds read high; B-score at 10 µM; 310,000 compounds, 0.35% hits;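 active = fluorescence ratio B-score, a plate-corrected score, at least three library SD, with initial intensity B-score within 5 SD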
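Doses: Single concentration per compound, DMSO matched to controls | Test system: KCNQ1-transfected CHO-K1 cells | Timing: 90 min dye loading and 20 min compound exposure, both at room temperature | Measured by: Kinetic FluxOR thallium fluorescence, 10-s 1-Hz baseline, 110-s post-stimulus read | Medium: Assay buffer with matched DMSO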
Kir21 inh – inhibitors of mouse Kir2.1 inward-rectifier potassium channel. P35561. HEK293-Kir2.1, FluxOR thallium flux fluorescence; active compounds read low. B-score at 10 µM. 310,000 compounds, 0.85% hits;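 active = fluorescence ratio B-score at or below minus 3 SD of library scores, with starting-brightness B-score within 2 SD, cut at about -4.2 in these data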;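 also: channel flux triggered by added potassium and thallium sulfate stimulus; B-score of peak minus minimum fluorescence over baseline after thallium stimulus; more negative B-score means stronger Kir2.1 block with less thallium influx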
Target sequence (P35561 whole entry, looked up): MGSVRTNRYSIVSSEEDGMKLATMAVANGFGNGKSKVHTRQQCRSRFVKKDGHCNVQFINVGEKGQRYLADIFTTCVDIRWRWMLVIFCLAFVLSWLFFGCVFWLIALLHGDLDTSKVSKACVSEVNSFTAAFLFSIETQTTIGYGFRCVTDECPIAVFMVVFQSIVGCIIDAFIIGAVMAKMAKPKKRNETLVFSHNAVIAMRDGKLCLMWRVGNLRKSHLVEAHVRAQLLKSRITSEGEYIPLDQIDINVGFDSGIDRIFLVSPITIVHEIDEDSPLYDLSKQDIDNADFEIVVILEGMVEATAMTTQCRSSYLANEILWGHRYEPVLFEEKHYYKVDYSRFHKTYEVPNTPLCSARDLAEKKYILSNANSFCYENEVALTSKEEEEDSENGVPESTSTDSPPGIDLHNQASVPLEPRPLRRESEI
KCNK9 inh – blocks the human KCNK9 two-pore domain potassium channel; Q9NPC2; HEK293 KCNK9, FluxOR thallium flux fluorescence; active compounds read low; B-score at 10 µM; 310,000 compounds, 1.2% hits; AID 488922;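 active = ratio B-score over 3 SD below the library mean, with starting fluorescence within 5 SD of its mean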;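 also: negative B-score means less thallium flux so channel inhibition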
KCNQ1 block – human KCNQ1 channel inhibition | P51787 | CHO-K1 KCNQ1, FluxOR thallium flux fluorescence; active compounds read high | B-score at 10 µM | 310,000 compounds, 1.3% hits | AID 2642;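 active = compounds whose thallium flux B-score, printed positive for inhibition, exceeds three library SD while starting fluorescence stays within three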;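 also: channel opened by potassium depolarization with thallium stimulus after 20 min compound exposure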
hERG protect – compounds protecting human hERG from proarrhythmic drug block | CHO-hERG, FluxOR thallium flux, dofetilide IC70 present | AID 1511 | 310,000 compounds, 0.51% hits | activation (rescue from dofetilide block), less the hit threshold, % at 10 µM;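 active = activation above the mean of controls blocked by dofetilide plus 5 SD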;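 also: thallium influx through hERG after potassium depolarization seen as dye fluorescence rise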
Numbers without * were called inactive.

`COC(CNC(=O)C1CC(=O)N(CCc2ccc(C)cc2)C1)OC` (stereo unspecified) gave KCNK3 block inactive, KCNQ1 act inactive, Kir21 inh -0.4, KCNK9 inh inactive, KCNQ1 block inactive and hERG protect -4.
`COc1ccc(Cl)cc1NS(=O)(=O)c1ccc(OC)c(OC)c1` gave KCNK3 block inactive, KCNQ1 act inactive, Kir21 inh -8.2*, KCNK9 inh inactive, KCNQ1 block inactive and hERG protect -17.
Screening CCN1CCN(CCCNC(=O)CN2C(=O)c3cccnc3Oc3ccc(Cl)cc32)CC1 returned KCNK3 block inactive, KCNQ1 act inactive, Kir21 inh 0.05, KCNK9 inh inactive, KCNQ1 block inactive and hERG protect -9.
CN(C)/C=C1/N=C(c2ccccc2)OC1=O was read as KCNK3 block inactive, KCNQ1 act inactive, Kir21 inh 0.1, KCNK9 inh inactive, KCNQ1 block inactive and hERG protect -3.
`CC(NCC(O)COCCC12CC3CC(CC(C3)C1)C2)c1ccccc1` (stereo unspecified) gave KCNK3 block inactive, KCNQ1 act inactive, Kir21 inh -12*, KCNK9 inh inactive, KCNQ1 block 8* and hERG protect -18.
C=C(C)COc1ccc(-c2nc(N)ncc2Oc2ccccc2OC)c(O)c1 was read as KCNK3 block -9.2*.
CCN(CC(=O)Nc1c(F)cccc1F)C(=O)c1ccc(C(F)(F)F)cc1 was read as KCNK3 block inactive, KCNQ1 act inactive, Kir21 inh 1.7, KCNK9 inh -7.9*, KCNQ1 block inactive and hERG protect -1.
For CSC1=NSC2=NC(=O)/C(=C\c3ccc(OC(=O)c4ccco4)cc3)C(=N)N12 the results were KCNK3 block inactive, KCNQ1 act inactive, Kir21 inh -0.62, KCNK9 inh inactive, KCNQ1 block inactive and hERG protect -12.
`COc1cc2cc(CN(Cc3cccs3)C(=S)Nc3cccc(C)c3)c(=O)[nH]c2cc1OC` gave KCNQ1 act inactive, Kir21 inh 0.82, KCNK9 inh inactive, KCNQ1 block 7* and hERG protect -11.
For Cc1cccc(C(=O)NC(=S)NNC(=O)COc2ccc(Cl)cc2)c1 the results were KCNK3 block inactive, KCNQ1 act 59*, Kir21 inh 0.23, KCNK9 inh inactive, KCNQ1 block inactive and hERG protect -13.
O=C(Nc1ccccc1Sc1ccccc1)c1ccccc1 was read as KCNK3 block inactive, KCNQ1 act inactive, Kir21 inh 1.1, KCNK9 inh -7.7*, KCNQ1 block inactive and hERG protect -9.
Cc1oc(-c2ccc(Cl)cc2)nc1CS(=O)CC(=O)NCCCN1CC(C)CC(C)C1 (stereo unspecified) was read as KCNK3 block inactive, KCNQ1 act inactive, Kir21 inh -1.1, KCNK9 inh inactive, KCNQ1 block inactive and hERG protect -5.
For CCCn1nc(C(=O)Nc2ccc3c(c2)OCO3)c2ccccc2c1=O the results were KCNK3 block inactive.
Screening CCC(C)n1cnc2c(c1=O)c1nc3ccccc3nc1n2Cc1ccc2c(c1)OCO2 (stereo unspecified) returned KCNQ1 act inactive, Kir21 inh -0.46, KCNK9 inh -7.2*, KCNQ1 block 7* and hERG protect -9.
For COC(=O)c1cc(C)sc1NC(=O)CN1CCN(C(=O)c2ccco2)CC1 the results were KCNK3 block inactive, KCNQ1 act inactive, Kir21 inh -1.1, KCNK9 inh inactive, KCNQ1 block inactive and hERG protect -3.
`Cc1cc(C)cc(N(CCC#N)C(=O)COC(=O)Cn2[nH]c(=O)c3ccccc3c2=O)c1` gave KCNK3 block inactive.
For CCC(C)(C)n1nnnc1C(c1ccc(C)cc1)N(Cc1ccco1)Cc1cccs1 (stereo unspecified) the results were KCNK3 block inactive, KCNQ1 act inactive, Kir21 inh 0.02, KCNK9 inh -6.9*, KCNQ1 block inactive and hERG protect -3.
For O=[N+]([O-])c1cccc(N(CC2CO2)S(=O)(=O)c2ccccc2)c1 (stereo unspecified) the results were KCNK3 block inactive, KCNQ1 act inactive, Kir21 inh -4.7*, KCNK9 inh inactive, KCNQ1 block inactive and hERG protect -3.
For Cn1nc(C(C)(C)C)cc1NC(=O)Nc1cc(Cl)cc(Cl)c1 the results were KCNK3 block inactive, KCNQ1 act inactive, Kir21 inh 0.02, KCNK9 inh inactive, KCNQ1 block inactive and hERG protect -16.
`Cc1ccc(-c2csc(NC(=O)Cc3ccc(F)cc3)n2)o1` gave KCNK3 block inactive, KCNQ1 act 14*, Kir21 inh 0.13, KCNK9 inh inactive, KCNQ1 block inactive and hERG protect -14.
Screening Cc1ccc(SCCNC(=O)c2ccc(C)c([N+](=O)[O-])c2)cc1 returned KCNK3 block inactive, KCNQ1 act inactive, Kir21 inh 0.06, KCNK9 inh inactive, KCNQ1 block inactive and hERG protect -15.
CN(CC(=O)Nc1ncn[nH]1)S(=O)(=O)c1ccc(Br)cc1 was read as KCNK3 block inactive, KCNQ1 act inactive, Kir21 inh 0.61, KCNK9 inh inactive, KCNQ1 block inactive and hERG protect -6.
CCN1CCN(c2nnc(-c3ccccc3)c3ccccc23)CC1 was read as KCNK3 block inactive, KCNQ1 act inactive, Kir21 inh 0.14, KCNK9 inh inactive, KCNQ1 block inactive and hERG protect -3.
Screening O=C(c1ccc(F)c(S(=O)(=O)N2CCOCC2)c1)N1CCN(c2ncccn2)CC1 returned KCNK3 block inactive.
For Cc1cc(Br)ccc1NC(=S)Nc1cccc([N+](=O)[O-])c1 the results were KCNK3 block inactive, KCNQ1 act inactive, Kir21 inh -0.99, KCNK9 inh inactive, KCNQ1 block 10* and hERG protect -18.
`COc1ccc(C[C@H]2CN3C(=NC[C@@H]3C(C)C)N2CCNC(=O)c2ccc(C)c(Br)c2)cc1` gave KCNK3 block inactive, KCNQ1 act inactive, Kir21 inh -6.5*, KCNK9 inh inactive, KCNQ1 block inactive and hERG protect -18.
For O=C(Nc1ccccc1C(=O)NC(Cc1ccccc1)C(=O)NC1CCCCCC1)c1ccccc1 (stereo unspecified) the results were KCNK3 block inactive, KCNQ1 act inactive, Kir21 inh -0.37, KCNK9 inh inactive, KCNQ1 block 6* and hERG protect -6.
CC1CCCCN1c1nc(-c2ccncc2)nc2ccccc12 (stereo unspecified) was read as KCNK3 block inactive, KCNQ1 act inactive, Kir21 inh -1.4, KCNK9 inh inactive, KCNQ1 block inactive and hERG protect -11.
